ChEMBL document CHEMBL2346587, “Design, synthesis, and evaluation of a water-soluble antofine analogue with high antiproliferative and antitumor activity” (Bioorg Med Chem, 2013)
Activity calls are given as the source filed them. No cut-off for these calls is given here.

Legend:
SK-HEP1 = assay: Cytotoxicity against human SKHEP1 cells after 72 hrs by SRB assay; format: functional, cell-based; details: SK-HEP1, 72 h
Procedure, shortened: (§1)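 SRB growth assay: 5 × 10^3 cells/well exposed to a concentration series for 72 h; fixed in 10% TCA 30 min at 4 °C, stained with 0.4% SRB in 1% acetic acid 30 min, dye dissolved in 10 mM Tris pH 10.0, absorbance at 515 nm. Viability relative to vehicle control; IC50 by non-linear regression; at least three experiments. A549-Pa is a paclitaxel-resistant A549 subline.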

SNU-638 = assay: Cytotoxicity against human SNU638 cells after 72 hrs by SRB assay; format: functional, cell-based; details: SNU-638, 72 h; procedure, shortened: as §1
A549 [1] = assay: Cell cycle arrest in human A549 cells assessed as accumulation at G0/G1 phase at 100 nM after 24 hrs by flow cytometry (reference value: 62.38 %); format: functional
A549 [2] = assay: Antitumor activity against paclitaxel-resistant human A549 cells xenografted in athymic nu/nu BALB/c mouse assessed as inhibition of tumor growth at 5 mg/kg, ip administered 35 days post-implantation 3 times a week relative to control; format: functional; details: 840 h, route intraperitoneal, read-out: TGI
Procedure, shortened: (§2)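 Female athymic BALB/c nu/nu mice, six weeks old; 2 × 10^6 A549 or A549-Pa cells in 0.1 mL RPMI injected s.c. into right flank on day 0. Dosing began at 95–100 mm3 tumour volume: drug in 1% cremophore in PBS given i.p. three times weekly; controls got vehicle; five mice/group. Tumour volume tracked every 3–5 days; tumours excised and weighed at end; sections immunostained for Ki-67.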

A549 [3] = assay: Antitumor activity against paclitaxel-resistant human A549 cells xenografted in athymic nu/nu BALB/c mouse assessed as inhibition of tumor growth at 10 mg/kg, ip administered 35 days post-implantation 3 times a week relative to control; format: functional; details: 840 h, route intraperitoneal, read-out: TGI; procedure, shortened: as §2
A549 [4] = assay: Antitumor activity against human A549 cells xenografted in athymic nu/nu BALB/c mouse assessed as inhibition of Ki-67 expression at 5 to 10 mg/kg, ip administered 35 days post-implantation 3 times a week by immunohistochemistry; format: functional, organism-based; procedure, shortened: as §2
[5] = molecular target: T1, ATP-dependent translocase ABCB1 (Homo sapiens, UniProt P08183); assay: Inhibition of P-gp activity in human paclitaxel-resistant A549 cells assessed as rhodamine 123 accumulation at 200 nM after 72 hrs by FACS analysis (reference value: 14.4 %); format: cell-based; parameters: scale not given: the % may be the effect or the level left; details: a549, 72 h, 0.2 µM
A549 [6] = assay: Antitumor activity against human A549 cells xenografted in athymic nu/nu BALB/c mouse assessed as inhibition of tumor growth at 5 mg/kg, ip administered 35 days post-implantation 3 times a week relative to control; format: functional; details: 840 h, route intraperitoneal, read-out: TGI; procedure, shortened: as §2
[7] = molecular target: T1, ATP-dependent translocase ABCB1; assay: Inhibition of P-gp activity in human […] A549 cells potentiation of 10 uM paclitaxel-induced cytotoxicity at 0.2 uM by SRB assay; format: cell-based; details: a549, 0.2 µM
[8] = molecular target: T1, ATP-dependent translocase ABCB1; assay: Inhibition of P-gp activity in human paclitaxel-resistant A549 cells potentiation of 10 uM paclitaxel-induced cytotoxicity at 0.2 uM by SRB assay; format: cell-based; details: a549, 0.2 µM
Procedure, shortened: (§3)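 A549-Pa cells plated at 5 × 10^4 cells/well and co-treated for 48 h with the compound (0–200 nM) plus paclitaxel or gefitinib; growth inhibition by SRB assay. Combination index computed at the 50% inhibition level as CI = D1/(Dx)1 + D2/(Dx)2, comparing combined versus single-agent concentrations.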

[9] = molecular target: T1, ATP-dependent translocase ABCB1; assay: Inhibition of P-gp activity in human paclitaxel-resistant A549 cells potentiation of 2.5 uM gefitinib-induced cytotoxicity at 0.05 uM by SRB assay; format: cell-based; details: a549, 0.05 µM; procedure, shortened: as §3
[10] = molecular target: T1, ATP-dependent translocase ABCB1; assay: Inhibition of P-gp activity in human paclitaxel-resistant A549 cells potentiation of 5 uM paclitaxel-induced cytotoxicity at 0.1 uM by SRB assay; format: cell-based; details: a549, 0.1 µM; procedure, shortened: as §3
[11] = molecular target: T1, ATP-dependent translocase ABCB1; assay: Inhibition of P-gp activity in paclitaxel-resistant human A549 cells potentiation of 2.5 uM paclitaxel-induced cytotoxicity at 0.05 uM by SRB assay; format: cell-based; details: a549, 0.05 µM; procedure, shortened: as §3
[12] = molecular target: TCF4/beta-catenin (Homo sapiens) (UniProt P35222+Q9NQB0); assay: Inhibition of transcription activity of […]/TCF4 (unknown origin) expressed in HEK293 cells after 24 hrs by luciferase reporter gene assay; format: cell-based
Procedure, shortened: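 HEK293 cells were co-transfected for 24 h with 100 ng TOPflash β-catenin/Tcf reporter and 5 ng pRL-SV40. Graded compound concentrations were then added for 24 h. Firefly activity was read with a dual-luciferase system and normalized to Renilla. Significance was tested against DMSO control.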

A549 [13] = assay: Inhibition of AKT/mTOR signaling in human A549 cells assessed as inhibition of eIF4E phosphorylation at 50 to 400 nM after 24 hrs by Western blot analysis; format: cell-based
Procedure, shortened: (§4)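 A549 cells plated at 3 × 10^5 per 60 mm dish, grown 24 h, then exposed to a concentration series for 24 h. Lysed in boiling SDS sample buffer with NaF and orthovanadate; protein by BCA; 25–50 µg run on 8–15% SDS-PAGE, transferred to PVDF, blocked in 5% milk/PBST, primary antibodies overnight at 4 °C, secondary 1–2 h, ECL detection.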

A549 [14] = assay: Inhibition of AKT/mTOR signaling in human A549 cells assessed as inhibition of 4E-BP1 phosphorylation at 50 to 400 nM after 24 hrs by Western blot analysis; format: cell-based; procedure, shortened: as §4
A549 [15] = assay: Inhibition of AKT phosphorylation at T308 residue in human A549 cells at 50 to 400 nM after 24 hrs by Western blot analysis; format: cell-based; procedure, shortened: as §4
[16] = Inhibition of Wnt signaling in human A549 cells assessed as reduction in cyclin D1 protein expression at 50 to 400 nM after 24 hrs by Western blot analysis; format: cell-based
Procedure, shortened: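 A549 cells were seeded at 3 × 10^5 per 60 mm dish, grown 24 h, then given graded compound concentrations for 24 h. Lysis was in boiling SDS buffer, with BCA protein assay. 25–50 µg per lane was run on 8–15% SDS-PAGE and blotted to PVDF. Primary antibodies (1:1000–1:2000) went on overnight at 4 °C, then secondary and ECL read-out.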

A549 [17] = assay: Cell cycle arrest in human A549 cells assessed as accumulation at sub-G1 phase at 400 nM after 24 hrs by flow cytometry (reference value: 1.40 %); format: functional
A549 [18] = assay: Cell cycle arrest in human A549 cells assessed as accumulation at sub-G1 phase at 200 nM after 24 hrs by flow cytometry (reference value: 1.40 %); format: functional
A549 [19] = assay: Cell cycle arrest in human A549 cells assessed as accumulation at G2/M phase at 50 nM after 24 hrs by flow cytometry (reference value: 22.84 %); format: functional
A549 [20] = assay: Cell cycle arrest in human A549 cells assessed as accumulation at S phase at 50 nM after 24 hrs by flow cytometry (reference value: 13.38 %); format: functional
A549 [21] = assay: Cytotoxicity against human A549 cells after 72 hrs by SRB assay; format: functional, cell-based; details: A549, 72 h; procedure, shortened: as §1
A549 [22] = assay: human A549 cells assessed as morphological changes at 50 to 400 nM after 24 hrs by inverted phase-contrast microscopy

T1 sequence (P08183 whole entry): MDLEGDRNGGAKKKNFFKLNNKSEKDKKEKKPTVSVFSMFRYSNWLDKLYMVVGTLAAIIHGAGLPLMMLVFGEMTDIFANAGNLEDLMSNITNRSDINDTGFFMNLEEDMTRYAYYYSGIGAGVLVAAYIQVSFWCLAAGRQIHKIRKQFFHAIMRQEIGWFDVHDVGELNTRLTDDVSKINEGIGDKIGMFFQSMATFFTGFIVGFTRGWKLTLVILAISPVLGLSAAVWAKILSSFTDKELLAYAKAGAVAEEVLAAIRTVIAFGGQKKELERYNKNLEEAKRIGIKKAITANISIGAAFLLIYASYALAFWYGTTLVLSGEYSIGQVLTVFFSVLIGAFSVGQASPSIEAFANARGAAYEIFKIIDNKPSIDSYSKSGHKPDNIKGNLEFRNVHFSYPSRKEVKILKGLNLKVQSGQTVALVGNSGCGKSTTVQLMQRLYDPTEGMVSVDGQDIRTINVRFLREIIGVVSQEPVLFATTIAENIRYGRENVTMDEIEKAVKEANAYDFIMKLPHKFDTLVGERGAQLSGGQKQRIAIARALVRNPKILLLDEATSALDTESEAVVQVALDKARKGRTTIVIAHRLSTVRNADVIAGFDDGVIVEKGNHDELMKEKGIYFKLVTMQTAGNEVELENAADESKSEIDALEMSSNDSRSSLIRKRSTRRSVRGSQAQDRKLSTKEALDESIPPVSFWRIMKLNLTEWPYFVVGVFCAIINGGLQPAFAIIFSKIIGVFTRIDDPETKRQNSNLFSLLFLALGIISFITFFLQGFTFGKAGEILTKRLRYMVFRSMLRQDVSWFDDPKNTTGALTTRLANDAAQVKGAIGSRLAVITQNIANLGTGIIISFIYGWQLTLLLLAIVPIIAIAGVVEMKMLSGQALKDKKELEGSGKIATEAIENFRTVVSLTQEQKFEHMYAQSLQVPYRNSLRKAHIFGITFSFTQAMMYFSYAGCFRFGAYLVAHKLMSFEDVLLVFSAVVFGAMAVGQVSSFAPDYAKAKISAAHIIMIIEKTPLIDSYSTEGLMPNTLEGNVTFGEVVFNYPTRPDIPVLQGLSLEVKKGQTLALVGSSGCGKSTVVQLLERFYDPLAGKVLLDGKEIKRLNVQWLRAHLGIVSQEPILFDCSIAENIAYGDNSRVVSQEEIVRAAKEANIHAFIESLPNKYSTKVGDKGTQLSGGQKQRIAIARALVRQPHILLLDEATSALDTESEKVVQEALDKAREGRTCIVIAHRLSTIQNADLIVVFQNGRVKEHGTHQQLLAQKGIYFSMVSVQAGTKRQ

Structure (SMILES): COc1ccc2c3c(c4cc(OC)c(OC)cc4c2c1)C[C@@]1(CO)CCCN1C3
- IC50 (SK-HEP1): 60 nM
- IC50 (SNU-638): 80 nM
- Activity (A549 [1]): 68.38%
- inhibition in vivo at 5 mg/kg (A549 [2]): 38.4%
- inhibition in vivo at 10 mg/kg (A549 [3]): 54.8%
- inhibition (A549 [4]): Active
- Activity [5]: 37.1%
- inhibition in vivo at 5 mg/kg (A549 [6]): 54.9%
- fractional inhibitory concentration index (FICI) [7]: 1.002
- fractional inhibitory concentration index (FICI) [8]: 0.413
- fractional inhibitory concentration index (FICI) [9]: 0.653
- fractional inhibitory concentration index (FICI) [10]: 0.391
- fractional inhibitory concentration index (FICI) [11]: 0.242
- inhibition [12]: Dose-dependent effect
- inhibition (A549 [13]): Active
- inhibition (A549 [14]): Active
- inhibition (A549 [15]): Active
- inhibition [16]: Active
- Activity (A549 [17]): 1.21%
- Activity (A549 [18]): 1.29%
- Activity (A549 [19]): 20.71%
- Activity (A549 [20]): 12.08%
- IC50 (A549 [21]): 120 nM
- Activity (A549 [22]): Active
